PubChem BioAssay AID686992 (Broad Institute, 2013)
Hit rate of the full screen: of about 260,000 compounds, about 960 (0.37%) were called active. What follows is part of a selection rich in actives, with near analogues and random picks from the rest. Unmarked numbers belong to inactive results.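 Rule for the calls: active = mean E-selectin-positive cell signal at least 10% of the positive control, reached in at least 60% of replicates, without over 20% cell loss; inconclusive = no rule given, readout overlaps actives, possibly toxicity-flagged; inactive = the rest, including those meeting only one limit.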

What follows are compounds tested against E-selectin (Homo sapiens) (UniProt P16581) (assay: E-selectin induction in HUVECs, primary screen, imaging, HUVEC, immunofluorescence imaging, single point (AID 686992;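 note: signal is the percent of cells scored E-selectin positive by PE staining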)). Settings: at 7.58 µM, hits give high values, normalized: neutral wells 0, TNF-alpha wells 100.
Chain of E-selectin (Homo sapiens) (P16581 whole entry, looked up): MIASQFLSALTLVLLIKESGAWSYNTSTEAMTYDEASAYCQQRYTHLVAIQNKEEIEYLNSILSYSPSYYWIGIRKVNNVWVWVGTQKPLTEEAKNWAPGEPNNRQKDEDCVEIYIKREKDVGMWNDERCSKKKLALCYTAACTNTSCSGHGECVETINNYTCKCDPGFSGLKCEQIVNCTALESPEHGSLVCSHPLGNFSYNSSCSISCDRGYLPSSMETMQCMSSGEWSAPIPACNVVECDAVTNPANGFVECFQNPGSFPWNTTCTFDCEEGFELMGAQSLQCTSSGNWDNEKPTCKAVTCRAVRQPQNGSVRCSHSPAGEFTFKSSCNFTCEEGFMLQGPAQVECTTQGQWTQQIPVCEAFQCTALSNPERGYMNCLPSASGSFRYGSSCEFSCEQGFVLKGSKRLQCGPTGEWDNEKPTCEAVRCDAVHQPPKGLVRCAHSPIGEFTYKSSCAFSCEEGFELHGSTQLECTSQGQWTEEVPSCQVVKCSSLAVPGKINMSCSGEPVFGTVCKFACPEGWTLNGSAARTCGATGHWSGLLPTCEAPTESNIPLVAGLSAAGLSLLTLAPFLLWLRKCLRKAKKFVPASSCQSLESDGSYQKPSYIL
Method in brief: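 Assay system: HUVEC primary endothelial cells. Input: 3,000 HUVEC seeded per well. Doses: one compound dose added by pin transfer. Read-out basis: % PE-positive cells. Benchmarks: TNF-alpha high, DMSO low. Detection: immunofluorescence imaging. Buffer or medium: EGM-2, gelatin.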
`C[C@@H]1CN([C@H](C)CO)C(=O)Cc2cc(NC(=O)Nc3ccccc3)ccc2O[C@H]1CN(C)Cc1ccc(Cl)c(Cl)c1` was tested, and the activation was 0.392%. With `O=C(CNS(=O)(=O)c1ccccc1)N1CCN(C(=O)c2ccco2)CC1` the activation was 0.056%. With `C[C@@H]1CN([C@@H](C)CO)C(=O)Cc2cc(NC(=O)Nc3ccc(C(F)(F)F)cc3)ccc2O[C@H]1CN(C)C(=O)Nc1ccc(F)cc1` the activation was -0.224%. `O=C(N[C@H]1C=C[C@@H](CC(=O)N2CCc3ccccc3C2)O[C@@H]1CO)C1CCOCC1` gave an activation of -0.136%. Compound `CO[C@H]1CN(C)C(=O)c2cc(NC(=O)C3CCOCC3)ccc2OC[C@@H](C)N(Cc2cccnc2)C[C@@H]1C` has an activation of -0.0535%. `Cc1ccc(C)c(C(O)c2ncc(-c3cccc4ccccc34)[nH]2)c1` (stereo not drawn) showed an activation of -0.22%. `CN1C(=O)c2cc(NC(=O)C3CCC3)ccc2OC[C@@H]2O[C@@H](CC(=O)NCc3ccccc3F)CC[C@@H]21` gave an activation of -0.028%. With `COc1ccc(C2=NN(C(C)=O)C(c3ccccc3)C2)cc1` (stereo not drawn) the activation was 0.176%. `N#C[C@@H]1[C@@H](c2ccc(-c3ccccc3F)cc2)[C@@H](CO)N1C(=O)c1ccccn1` showed an activation of 0.692%. With `COC(=O)C[C@@H]1CC[C@@H]2[C@H](COc3ccc(NC(=O)Nc4cccc(F)c4)cc3C(=O)N2C)O1` the activation was 59.2% (active). In the case of `COc1ccc(CN(C)C[C@H]2Oc3ccc(NC(=O)Cn4cnnn4)cc3CC(=O)N([C@@H](C)CO)C[C@@H]2C)cc1`, the activation is reported as 52.1% (active). `Cc1cccc(NC(=O)CSc2nc3[nH]ncc3c(=O)[nH]2)c1` showed an activation of -0.483%. With `Cc1cc2nc(-c3ccc(F)cc3)c(Cc3ccsc3)n2c(C)c1Br` the activation was 0.0835%. Compound `COCCCNC(=O)C1CCC(CNS(=O)(=O)c2ccc(OC)cc2)CC1` (stereo not drawn) has an activation of -0.0375%. For `CCOc1cnc(C(=O)NNC(=O)c2ccccc2Br)o1`, the activation was 180% (active). In the case of `COc1ccc(N2CCN(C(=O)c3ccccc3NC(=O)C3=C(C)OCCS3)CC2)cc1`, the activation is reported as 54.3% (active). `NC(=S)NN=Cc1ccc(OC(=O)COc2cc(Cl)c(Cl)cc2Cl)cn1` gave an activation of 0.0825%. Compound `CCN(CC)c1ccc(NC(=O)CN2CCN(c3ccccn3)CC2)cc1` has an activation of 0.001%. `C[C@@H]1CN([C@@H](C)CO)C(=O)c2cc(-c3cccc(F)c3)cnc2O[C@@H]1CN(C)Cc1ccccc1` was tested, and the activation was -0.282%. In the case of `C[C@H]1CN([C@@H](C)CO)C(=O)Cc2cc(NC(=O)Cc3cn(C)c4ccccc34)ccc2O[C@@H]1CN(C)Cc1ccc(C(F)(F)F)cc1`, the activation is reported as 12.9%. `CCNC(=O)CC1C(=O)N(c2ccc(OC)cc2)C(=O)N1CCOC` (stereo not drawn) was tested, and the activation was 35.7% (active). With `CCOC(=O)C1CSCCS(=O)(=O)N1Cc1ccc(Cl)cc1` (stereo not drawn) the activation was 0.0275%. Work on `O=C(c1ccccc1)N1C[C@H]2[C@@H](c3ccccc31)[C@H](CO)N2Cc1ccccc1F` yielded an activation of 0.376%. For `COc1ccc(S(=O)(=O)N(C)CC(=O)NCCCN2CCOCC2)cc1Cl`, the activation was 0.0915%. With `CCCc1ccc(OCCNC(=O)c2ccccc2Br)cc1` the activation was 0.473%. `CCc1nc2c(OCCOc3ccccc3)cccn2c1N(C)C(=O)c1ccc(OC)cc1` gave an activation of -0.197%. With `Cc1coc2cc3oc(=O)c(CCC(=O)O)c(C)c3cc12` the activation was 0.29%. Compound `CCCCNC(=O)c1ccccc1NC(=O)C1=C(C)OCCS1` has an activation of 0.108%. For `C[C@H](CO)N1C[C@H](C)[C@H](CN(C)S(=O)(=O)c2ccccc2)Oc2c(NC(=O)Nc3ccccc3)cccc2C1=O`, the activation was 392% (active). With `COCCCn1c(-c2cccs2)nc2nc3ccccc3nc21` the activation was 42.8% (active). `CCN1C(=O)N[C@@H]2C[C@H](C(=O)N3CCCC3)[C@H](C)[C@H](c3ccccc3)C[C@@H]21` was tested, and the activation was -0.199%. With `COc1ccc(-c2nnc3n2CCCCC3)cc1` the activation was 31.2% (active). Work on `COc1cccc2cc(S(=O)(=O)c3ccc(C)cc3)/c(=N/NS(=O)(=O)c3ccc(C)cc3)oc12` yielded an activation of 0.616%. With `C[C@H](CO)N1C[C@H](C)[C@@H](CN(C)Cc2ccc(C(=O)O)cc2)Oc2ccc(NC(=O)Cn3cnnn3)cc2CC1=O` the activation was 2.12%. `COc1ccc2sc(-c3ccc(N(C)C)cc3)c(-c3ccc4cc[nH]c4c3)c2c1` showed an activation of 0.675%. `C[C@@H]1CN([C@H](C)CO)C(=O)c2c(c3ccccc3n2C)-c2ccccc2CO[C@@H]1CN(C)Cc1ccc(F)cc1` gave an activation of -0.183%. For `C[C@@H]1CN([C@H](C)CO)C(=O)c2c(c3ccccc3n2C)-c2ccccc2CO[C@@H]1CN(C)Cc1ccccc1C(F)(F)F`, the activation was 30.5% (active). In the case of `COc1cccc(-c2nc3nc(C)cc(C)n3c2NC2CCCCC2)c1`, the activation is reported as -0.154%. With `Cn1c(Nc2ccc(F)cc2)nc2cc(-c3ccsc3)sc2c1=O` the activation was 0.0175%. In the case of `COC(=O)C[C@H]1CC[C@@H](NC(=O)c2ccccc2)[C@@H](CO)O1`, the activation is reported as -0.322%. For `CC(C)C[C@H]1CN([C@@H](CC(C)C)CN2CCC[C@@H]2CN2C(=O)C(=O)NC[C@@H]2Cc2ccccc2)C(=O)C(=O)N1CCc1ccccc1`, the activation was 0.726%. `COCCn1c(SCC(=O)c2[nH]c(C)c(C(C)=O)c2C)nc2ccccc2c1=O` gave an activation of -0.059%. For `CS(=O)(=O)N1[C@H](CO)[C@H](c2ccccc2)C12CN(C(=O)C1CC1)C2`, the activation was 0.098%.
